Data on three molecules can be found in publication PMC8361981 (Chemistry (Weinheim an Der Bergstrasse, Germany), 2021).

A word on the CC50: it is the concentration that lowers cell viability or growth by half. The low end stands for harm at low concentration, the high end for better tolerance by the cells. The term Kd denotes the concentration at which binding is half-saturated.

One series has as its system HIV-2 (ROD). The series is described as follows: Anti-HIV-2. Format: cell-based. The note with it: Human immunodeficiency virus 2, CD4+ T cell, read-out: EC50 HIV-2/ROD.
Series [1] can be described thus: Cytotoxicity in MT-4 cells. Format: cell-based. The note with it: human. An outline of the steps:
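Cytostatic read-out alongside the HIV cytopathicity assay. CC50 is the concentration that inhibits CD4 T cell proliferation by 50 %. Selectivity index is CC50/EC50.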

In a further series the test system is HIV-1 (NL4.3). The series can be described thus: Anti-HIV-1. Format: cell-based. The note with it: for EC50: Human immunodeficiency virus 1, CD4+ T cell, read-out: EC50 HIV-1/NL4.3.
The nature of series [2]: Cell viability of compound-treated, uninfected RD cells. Format: cell-based. The note with it: human, uninfected rhabdomyosarcoma (RD) cells. An outline of the steps:
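Compound-treated, uninfected RD cells run in a setup parallel to the EV71 BrCr cytopathic-effect reduction assay in RD cells. CC50 is the concentration giving a 50 % reduction in cell viability. Selectivity index is CC50/EC50.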

The subject of series [3] is EV71 BrCr laboratory-adapted strain. The series is described as follows: Anti-EV71 assay, BrCr laboratory-adapted strain in RD cells. Format: cell-based, Enterovirus A71. An outline of the steps:
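Enterovirus A71 BrCr (laboratory-adapted) was grown in rhabdomyosarcoma (RD) cells with test compound. EC50 is the concentration reducing virus-induced cytopathic effect by 50%. CC50 is the 50% loss of viability in compound-treated, uninfected RD cells run in a similar setup. SI = CC50/EC50.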

Series [4] deals with recombinant HIV-1 IIIB gp120 (Human immunodeficiency virus type 1 group M subtype B, UniProt P04578). The series can be described thus: Surface plasmon resonance. It is filed as binding. A digest of the protocol: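 Recombinant HIV-1 IIIB gp120, produced in Chinese hamster ovary cells, was immobilised as a monomer on a sensor chip. Test compound was passed over at 0.1–6.25 μM in two-fold dilution steps. Real-time binding responses were fitted to a 1:1 Langmuir model to obtain affinity and kinetic constants.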
In general terms: SPR reads the build-up and loss of mass on a sensor chip optically.

As for `C[C@H](Cn1cnc2c(N)ncnc21)OCP(=O)(O)O` [Tenofovir (PMPA), Tenofovir], the EC50 in the series on HIV-2 (ROD) was 1 µM; with HIV-1 (NL4.3), 4.74 µM. In series [1], this molecule came in with a cytotoxic concentration (CC50) at 5 days greater than 100 µM.

For the molecule `CCOC(=O)c1ccc(OCCC2CCN(c3ccc(C)nn3)CC2)cc1` [Pirodavir], the CC50 at 3 days in series [2] was greater than 100 µM. In series [3] (EV71 BrCr in RD cells, Table 3), the “SI selectivity index (CC50/EC50)” value is recorded as greater than 333. Besides, in series [3] (Enterovirus A, EV71, RD, read-out: EC50 EV71 BrCr), the EC50 amounted to 0.3 ± 0.1 µM.

On to `CN[C@@H]1[C@H](O[C@@H]2OC[C@@H](O)[C@H](O)[C@H]2O)[C@@H](O)[C@H](O[C@H]2c3cc(C)c(C(=O)N[C@H](C)C(=O)O)c(O)c3-c3c(cc4c(c3O)C(=O)c3cc(OC)cc(O)c3C4=O)[C@@H]2O)O[C@@H]1C` [Pradimicin A (PRM‐A), Pradimicin A], for which the EC50 was 5.9 ± 3.7 µM in the series on HIV-2 (ROD) and 3.3 ± 1.2 µM in the series on HIV-1 (NL4.3). In addition, in series [4], the equilibrium dissociation constant (Kd) worked out at 6.52 ± 0.11 µM. For the same molecule, the kd in series [4] (SPR, 1:1 Langmuir model, four replicates, 25 °C) was 12.64±2.92 (10^−3)(1/s). For the same molecule, the “binding to gp120 (in words)” value in series [4] (SPR, concentration-dependent) is “binds to gp120”. Also, the kon in series [4] (read-out: ka) was 1930 ± 420 M⁻¹ s⁻¹. The molecule further showed a CC50 at 5 days in series [1] greater than 100 µM. Besides, in the series with HIV-1 (NL4.3) (anti-HIV, Table 1), the “SI selectivity index (CC50/EC50)” value was greater than 30.3.
